Experimental data published in ChEMBL document CHEMBL1132148, “Synthesis and biological activity of (hydroxymethyl)- and (diethylaminomethyl)benzopsoralens” (J Med Chem, 1999).
Activity calls are given as the source filed them. No cut-off for these calls is given here.

Tests used:
Cavia porcellus [1] = species on record: Cavia porcellus; experiment: Phototoxicity on guinea pig skin was calculated at concentration of 2 uM.cm-2 and UVA light dose 5 kJ.me-2.-- indicates no erythemia; format: functional, organism-based
How it was run: (§1)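 Depilated albino guinea pigs (outbred Dunkin-Hartley) received test compounds topically as 4.5 mM methanol solutions and were then exposed to UVA. The read-out was erythema scoring.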

Cavia porcellus [2] = species on record: Cavia porcellus; experiment: Phototoxicity on guinea pig skin was calculated at concentration of 30 uM.cm-2 and UVA light dose 5 kJ.me-2. ++++ medium erythemia; format: functional, organism-based; settings: in the assay text read “strong erythema with edema” for “medium erythemia”; how it was run: as §1
Cavia porcellus [3] = species on record: Cavia porcellus; experiment: Phototoxicity on guinea pig skin was calculated at concentration of 4 uM.cm-2 and UVA light dose 5 kJ.me-2.+-- barely erythemia; format: functional, organism-based; how it was run: as §1
[4] = The IC50-UVA is the dose of UVA light which in the presence of fixed drug concentration (20 uM) is necessary to induce a 50% inhibition of DNA synthesis by incubation at the ground state by keeping mammalian cells in the dark.; format: functional
How it was run: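 Ehrlich cells (Lettré strain) at 2 × 10^7 cells·mL-1 in PBS were irradiated with increasing UVA doses in the presence of 20 μM compound, with final DMSO ≤0.5%. Then 10^6 cells were labelled with 40 kBq·mL-1 [3H]thymidine for 30 min at 37 °C. Incorporation is given as % of untreated control, and IC50-UVA is the UVA dose (kJ·m-2) giving 50% inhibition.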

[5] = The IC50-dark is the drug concentration necessary to induce a 50% inhibition of DNA synthesis by incubation at the ground state by keeping mammalian cells in the dark.; format: functional
How it was run: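 Ehrlich cells (Lettré strain) in PBS received compound at room temperature without irradiation, with final DMSO ≤0.5%. They were then held 30 min at 37 °C in the dark with 40 kBq·mL-1 [3H]thymidine. DNA-incorporated radioactivity is expressed as % of untreated controls, and IC50 is the concentration giving 50% inhibition.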

[6] = The IC50-dark is the drug concentration necessary to induce a 50% inhibition of clonal growth by incubation at the ground state by keeping mammalian cells in the dark.; format: functional
How it was run: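 HeLa cells seeded at 1.5–2 × 10^5 were exposed after 24 h to compound in serum-containing growth medium for 3 h at 37 °C under 5% CO2, in the dark and without UVA. Controls had 0.5% DMSO. Afterwards 200 cells were replated and grown 7 days, and colonies of ≥50 cells were counted. IC50 is the concentration halving clonal efficiency.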

[7] = The IC50-UVA is the dose of UVA light which in the presence of fixed drug concentration (20 uM) is necessary to induce a 50% inhibition of clonal growth by incubation at the ground state by keeping mammalian cells in the dark; format: functional
How it was run: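 HeLa cells were grown in F-12 Ham with 5% FCS at 37 °C under 5% CO2, seeded at 1.5–2 × 10^5 and given 20 μM compound after 24 h. Cells had 15 min of dark uptake, then increasing UVA doses. Afterwards 200 cells were replated in 10% FCS medium for 7 days and colonies of ≥50 cells were counted. Clonal efficiency is colonies over cells seeded. IC50-UVA is the UVA dose giving 50% inhibition.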

Cavia porcellus [8] = species on record: Cavia porcellus; experiment: Phototoxicity on guinea pig skin was calculated at concentration of 30 uM.cm-2 and UVA light dose 20 kJ.me-2.-- indicates no erythemia.; format: functional, organism-based; how it was run: as §1

## COc1c2occc2cc2ccc(=O)oc12 [METHOXSALEN]
Cavia porcellus [1]
  Intensity of erythemia: inactive
Cavia porcellus [2]
  Intensity of erythemia: Active
Cavia porcellus [3]
  Intensity of erythemia: Partially active
[4]
  IC50: 3.59 kJ m**-2
[5]
  IC50: > 30 µM
[6]
  IC50: > 30 µM
[7]
  IC50: 1.23 kJ m**-2

## O=c1ccc2cc3c(oc4ccccc43)c(CO)c2o1
Cavia porcellus [8]
  Intensity of erythemia: no erythemia
[4]
  IC50: 0.97 kJ m**-2
[5]
  IC50: 3 µM
[6]
  IC50: 6.8 µM
[7]
  IC50: 0.19 kJ m**-2

## O=c1oc2cc3oc4ccccc4c3cc2cc1CO
Cavia porcellus [8]
  Intensity of erythemia: no erythemia
[4]
  IC50: 16.8 kJ m**-2
[5]
  IC50: > 30 µM
[6]
  IC50: > 30 µM
[7]
  IC50: 1.06 kJ m**-2

## CCN(CC)Cc1c2oc(=O)ccc2cc2c1oc1ccccc12
Cavia porcellus [8]
  Intensity of erythemia: no erythemia
[4]
  IC50: 9.3 kJ m**-2
[5]
  IC50: 10.7 µM
[6]
  IC50: 10.7 µM
[7]
  IC50: 0.65 kJ m**-2

## CCN(CC)Cc1ccc2c(c1)oc1cc3oc(=O)cc(C)c3cc12
Cavia porcellus [8]
  Intensity of erythemia: no erythemia
[4]
  IC50: 2.22 kJ m**-2
[5]
  IC50: > 30 µM
[6]
  IC50: > 30 µM
[7]
  IC50: 1.83 kJ m**-2

## CCN(CC)Cc1c2ccc(=O)oc2cc2oc3ccccc3c12
Cavia porcellus [8]
  Intensity of erythemia: no erythemia
[4]
  IC50: > 30 kJ m**-2
[5]
  IC50: > 30 µM
[6]
  IC50: > 30 µM
[7]
  IC50: > 30 kJ m**-2

## CCN(CC)Cc1cc2cc3c(cc2oc1=O)oc1ccccc13
Cavia porcellus [8]
  Intensity of erythemia: no erythemia
[4]
  IC50: > 30 kJ m**-2
[5]
  IC50: > 30 µM
[6]
  IC50: > 30 µM
[7]
  IC50: > 30 kJ m**-2

## Cc1cc(=O)oc2cc3oc4cc(CO)ccc4c3cc12
Cavia porcellus [8]
  Intensity of erythemia: no erythemia
[4]
  IC50: 0.48 kJ m**-2
[5]
  IC50: > 30 µM
[6]
  IC50: > 30 µM
[7]
  IC50: 0.16 kJ m**-2

## O=c1cc(CO)c2cc3c(cc2o1)oc1ccccc13
Cavia porcellus [8]
  Intensity of erythemia: no erythemia
[4]
  IC50: 0.67 kJ m**-2
[5]
  IC50: 0.94 µM
[6]
  IC50: 3.8 µM
[7]
  IC50: 0.11 kJ m**-2

## O=c1ccc2c(CO)c3c(cc2o1)oc1ccccc13
Cavia porcellus [8]
  Intensity of erythemia: no erythemia
[4]
  IC50: 8.3 kJ m**-2
[5]
  IC50: 10.9 µM
[6]
  IC50: 25 µM
[7]
  IC50: 0.23 kJ m**-2
